According to ChEMBL document CHEMBL3112561, “Small molecule disruptors of the glucokinase-glucokinase regulatory protein interaction: 2. Leveraging structure-based drug design to identify analogues with improved pharmacokinetic profiles” (J Med Chem, 2014):

Assays:
[1] = Volume of distribution at steady state in rat at 2 mg/kg, iv; format: ADME, organism-based; set-up: dose 2 mg/kg, route intravenous; conditions: in vivo, read-out: Vdss
How it was run: (§1)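 Intravenous PK at 2 mg/kg in 100% DMSO; steady-state volume of distribution derived from plasma profile.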

[2] = Oral bioavailability in rat at 10 mg/kg; format: ADME, organism-based; conditions: in vivo
Mus musculus [3] = test: Unbound maximum concentration in C57Bl6 mouse at 10 mg/kg, po; format: ADME, organism-based; set-up: dose 10 mg/kg, route oral; conditions: in vivo
Plasma [4] = test: Unbound plasma concentration in insulin-resistant db/db mouse at 10 mg/kg, po measured at 6 hrs; format: ADME, organism-based; set-up: dose 10 mg/kg, route oral; conditions: in vivo
How it was run: (§2)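 Fed db/db mice dosed orally (10, 30, 100 mg/kg) in 2% HPMC/1% Tween 80 vehicle, pH 2.2 (MSA), gavaged at 9:00 AM. A 15 μL whole-blood sample taken at 6 h post-dose for drug exposure, reported as unbound plasma concentration.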

[5] = Mean residence time in C57Bl6 mouse at 10 mg/kg, po; format: ADME, organism-based; set-up: dose 10 mg/kg, route oral; conditions: in vivo
How it was run: (§3)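 Oral PK at 10 mg/kg in 1% Tween 80, 2% HPMC, 97% water, […]; mean residence time from plasma profile.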

[6] = Mean residence time in rat at 10 mg/kg, po; format: ADME, organism-based; set-up: dose 10 mg/kg, route oral; conditions: in vivo; how it was run: as §3
Plasma [7] = test: Unbound plasma concentration in insulin-resistant db/db mouse at 30 mg/kg, po measured at 6 hrs; format: ADME, organism-based; set-up: dose 30 mg/kg, route oral; conditions: in vivo; how it was run: as §2
[8] = Volume of distribution at steady state in C57Bl6 mouse at 2 mg/kg, iv; format: ADME, organism-based; set-up: dose 2 mg/kg, route intravenous; conditions: in vivo, read-out: Vdss; how it was run: as §1
[9] = Oral bioavailability in C57Bl6 mouse at 10 mg/kg; format: ADME, organism-based; conditions: in vivo
Plasma [10] = test: Unbound plasma concentration in insulin-resistant db/db mouse at 100 mg/kg, po measured at 6 hrs; format: ADME, organism-based; set-up: dose 100 mg/kg, route oral; conditions: in vivo; how it was run: as §2
[11] = molecular target: T1, Glucokinase regulatory protein (Mus musculus, UniProt Q91X44); test: Induction of GK translocation from nucleus to cytoplasm of mouse hepatocytes preincubated for 20 mins followed by glucose challenge measured after 40 mins by Hoechst 33342 staining-based assay; format: cell-based, Hepatocyte
T1 sequence (Q91X44 whole entry): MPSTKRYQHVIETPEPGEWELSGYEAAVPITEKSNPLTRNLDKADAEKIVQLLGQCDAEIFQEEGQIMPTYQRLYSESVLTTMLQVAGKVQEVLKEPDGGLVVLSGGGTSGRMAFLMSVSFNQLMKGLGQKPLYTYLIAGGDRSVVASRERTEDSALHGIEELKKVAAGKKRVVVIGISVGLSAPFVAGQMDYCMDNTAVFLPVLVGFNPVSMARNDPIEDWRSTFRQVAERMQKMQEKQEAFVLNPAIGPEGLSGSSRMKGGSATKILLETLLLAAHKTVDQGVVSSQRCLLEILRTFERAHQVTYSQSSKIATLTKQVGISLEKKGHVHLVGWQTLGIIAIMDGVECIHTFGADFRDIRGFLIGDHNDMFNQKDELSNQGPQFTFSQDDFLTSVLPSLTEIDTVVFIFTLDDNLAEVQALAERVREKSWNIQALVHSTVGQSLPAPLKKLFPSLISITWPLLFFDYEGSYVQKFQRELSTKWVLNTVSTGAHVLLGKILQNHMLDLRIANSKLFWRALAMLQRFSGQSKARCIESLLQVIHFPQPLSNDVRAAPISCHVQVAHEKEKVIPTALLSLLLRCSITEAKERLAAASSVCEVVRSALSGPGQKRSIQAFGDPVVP

[12] = Intrinsic clearance in human liver microsomes at 1 uM after 30 mins in presence of NADPH; format: ADME; conditions: read-out: CLH
[13] = Ratio of EC50 for induction of GK translocation from nucleus to cytoplasm of mouse hepatocytes to ratio of unbound maximum concentration in C57Bl6 mouse; set-up: species or system Hepatocyte
Liver microsome [14] = test: Drug metabolism in rat liver microsomes assessed as oxidation of bicyclic morpholine ring; format: ADME
[15] = Fraction unbound in rat plasma at 10 mg/kg, po by rapid equilibrium dialysis method; format: ADME, organism-based; set-up: dose 10 mg/kg, route oral
How it was run: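 Plasma fraction unbound measured by rapid equilibrium dialysis.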

Liver microsome [16] = test: Drug metabolism in human liver microsomes assessed as oxidation of bicyclic morpholine ring; format: ADME
Mus musculus [17] = test: Unbound maximum concentration in C57Bl6 mouse at 100 mg/kg, po; format: ADME, organism-based; set-up: dose 100 mg/kg, route oral; conditions: in vivo
[18] = Clearance in rat at 2 mg/kg, iv; format: ADME, organism-based; set-up: dose 2 mg/kg, route intravenous; conditions: in vivo

Vd [1]	bioavailability [2]	fCmax (Mus musculus [3])	Cp(f) (Plasma [4])	MRT [5]	MRT [6]	Cp(f) (Plasma [7])	Vd [8]	bioavailability [9]	Cp(f) (Plasma [10])	EC50 [11]	microsomal CLint at 1 µM [12]	Drug metabolism (Liver microsome [14])	fraction unbound [15]	Drug metabolism (Liver microsome [16])	fCmax (Mus musculus [17])	clearance [18]	Compound	Ratio [13]
1.6 L/kg	82%	0.292 µM	58 nM	5.3 h	4.6 h	240 nM	1 L/kg	39%	786 nM	–	–	–	–	–	–	–	CC#C[C@H]1CN(S(=O)(=O)c2ccc(N)nc2)CCN1c1ccc([C@@](C)(O)C(F)(F)F)cc1	–
8.3 L/kg	7%	–	–	–	4.4 h	–	–	–	–	1790 nM	353 µL/min/mg	Active	0.037	Active	0.032 µM	68.3 mL/min/kg	C[C@H]1COCCN1C[C@H]1CN(S(=O)(=O)c2cccs2)CCN1c1ccc([C@@](C)(O)C(F)(F)F)cc1	50
